Compounds with a hit are over-represented: about 1.2% of the library has one in this group of screens.
FN deposition inh = fibronectin deposition inhibition; inhibition, % at 12.6 µM; AH1F fibroblasts, Alexa488-fibronectin deposition fluorescence, overnight; 350,000 compounds, 0.086% hits;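 active means mean inhibition across replicates of 30% or more, regardless of how many single replicates reach that level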;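 further: positive control wells lacked labelled fibronectin entirely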
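Schedule: 1 h cell adhesion before compound, then overnight fibronectin incubation; test system: AH1F fibroblast monolayer depositing Alexa488-labelled fibronectin into matrix; quantity: 10000 AH1F cells per well; probe or stimulus: fluorescent fibronectin at 24 nM final; signal: fluorescence, ex 485 nm, em 525 nm; evaluation: percent inhibition as loss of matrix-bound fibronectin fluorescence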
ABHD5-PLIN5 inh = inhibitors of human ABHD5-perilipin-5 interaction; Q00G26+Q8WTS1; Split G. princeps luciferase complementation, luminescence, 4 h; inhibition, % at 4 µM; 360,000 compounds, 0.78% hits;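 active means inhibition above the mean inhibition across every tested compound plus 3 SD, cut at about 22% in these data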;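 further: 0% = DMSO only wells and the 100% control is not disclosed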
APOBEC3A inh = human APOBEC3A DNA deaminase inhibition; P31941; inhibition, % at 20 µM; recombinant A3A, FAM/TAMRA ssDNA deamination fluorescence; 330,000 compounds, 0.41% hits;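 active means at least 40% inhibition at 20 µM here, with at most 30% in a related deaminase screen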;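 further: plate controls were A3A with DMSO for no effect and wells lacking A3A enzyme for full effect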
APOBEC3G inh = inhibitors of human APOBEC3G DNA deaminase | Q9HC16 | AID 493012 | recombinant A3G, ssDNA deamination FAM/TAMRA fluorescence | inhibition, % at 20 µM | 330,000 compounds, 0.28% hits;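 active means inhibition of at least 40% at 20 µM, with no more than 30% in the related APOBEC3A deaminase screen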;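 further: plate controls were DMSO wells with A3G for no effect and wells lacking A3G enzyme for full effect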
Target sequence (Q9HC16 whole entry, looked up): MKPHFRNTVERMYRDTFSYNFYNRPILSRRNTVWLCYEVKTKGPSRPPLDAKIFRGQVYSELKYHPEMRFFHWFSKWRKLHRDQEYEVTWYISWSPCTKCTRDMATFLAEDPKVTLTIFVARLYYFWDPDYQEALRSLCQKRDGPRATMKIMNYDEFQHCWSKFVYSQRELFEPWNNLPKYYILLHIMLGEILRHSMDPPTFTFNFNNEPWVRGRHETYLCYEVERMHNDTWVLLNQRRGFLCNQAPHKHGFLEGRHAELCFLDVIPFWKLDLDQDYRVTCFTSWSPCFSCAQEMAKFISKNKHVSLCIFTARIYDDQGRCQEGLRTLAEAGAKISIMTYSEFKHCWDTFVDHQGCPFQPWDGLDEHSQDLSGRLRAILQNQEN
ABHD5 PLIN5 conf = ABHD5-PLIN5 interaction inhibition, confirmed; 2,200 compounds, 67% hits; biochemical ABHD5-PLIN5 interaction, luminescence; shares compounds with ABHD5-PLIN5 inh; inhibition, % at 4 µM; in the data active means inhibition above about 23%;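 further: 0% = DMSO vehicle wells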
HNF4 counter = HNF4 split-luciferase signal hit, counter-screen | shares compounds with ABHD5-PLIN5 inh | HNF4 dimerization, luminescence, biochemical | inhibition, % at 4 µM | 2,200 compounds, 77% hits;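 active means mean inhibition across replicate wells exceeding the computed hit threshold, cut at about 13% in these data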;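 further: light from luciferase halves that rejoin when HNF4 fusion proteins dimerize; 0% = DMSO only wells and the 100% control is not given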
Numbers without * were called inactive; / = no result given.

SMILES	FN deposition inh	ABHD5-PLIN5 inh	APOBEC3A inh	APOBEC3G inh	ABHD5 PLIN5 conf	HNF4 counter
O=C(Nc1ccc(N2CCOCC2)cc1)c1cc(-c2ccncc2)nc2ccccc12	-3	-1	-3	-6	/	/
Cc1ccccc1S(=O)(=O)N1CC[C@@H]2[C@H]1c1cc(-c3ccc(C#N)cc3)ccc1N(C)[C@H]2CO	-16	/	/	/	/	/
CCNC[C@@H]1[C@@H](c2ccc(-c3ccc(F)cc3)cc2)[C@H](CO)N1S(C)(=O)=O	-8	/	/	/	/	/
CCS(=O)(=O)N[C@@H]1CC[C@@H](CC(=O)NC2Cc3ccccc3C2)O[C@@H]1CO	1	/	/	/	/	/
CC(=O)N1c2ccccc2NC2=C(C(=O)CCC2)C1c1ccco1 (configuration not stated)	2	30*	7	2	19	37*
O=C(/C=C1\C(=O)Nc2ccccc21)/C=C1\C(=O)Nc2ccccc21	-3	63*	/	/	102*	105*
COC(=O)c1cc(=O)n(Cc2cccs2)c(=Nc2ccc(F)cc2)s1	8	45*	-6	-8	65*	44*
CN(C)CC(=O)N1[C@@H](CO)[C@H](c2ccccc2)C12CN(C(=O)c1ccc(F)cc1)C2	8	/	/	/	/	/
O=C(CC1CC1)Nc1ccc2c(c1)[C@H]1C[C@H](CC(=O)NC3CCCC3)O[C@H](CO)[C@H]1O2	-35	/	/	/	/	/
Cc1ccc(/C=C/C(=O)N2CC(C)CC(C)C2)o1 (configuration not stated)	/	28*	1	28	23*	36*
O=c1c(Br)ccc(Br)cc1Br	36*	84*	/	/	101*	111*
CC1CCN(S(=O)(=O)c2ccc(NC(=O)Cn3nnc(-c4ccccc4)n3)cc2)CC1	4	26*	-2	-3	53*	-1
COc1ccc(-c2cc(C(F)(F)F)nc(S(C)(=O)=O)n2)cc1	/	48*	-4	-6	67*	91*
O=C(/C=C/c1ccc([N+](=O)[O-])cc1)c1ccco1	-1	33*	0	-2	91*	91*
C#CCN(C[C@@H]1[C@@H](OC(=O)Nc2cccs2)[C@@H](OC(=O)Nc2cccs2)Cn2c(=O)ccc(=O)n21)S(=O)(=O)c1ccc(C)cc1	-1	61*	/	/	87*	50*
CO[C@@H]1CN(C)C(=O)c2ccc(NC(=O)Nc3cccc(F)c3)cc2OC[C@H](C)N(C(=O)C2CC2)C[C@H]1C	-5	/	/	/	/	/
CO[C@@H]1CN(C)C(=O)c2ccc(NS(=O)(=O)c3ccc(Oc4ccccc4)cc3)cc2OC[C@@H](C)NC[C@@H]1C	-4	/	/	/	/	/
CC(C)C(=O)NC(c1ccc(Cl)cc1Cl)c1ccc2cccnc2c1O (configuration not stated)	12	29*	-5	-6	15	5
O=C(NCc1ccccc1CN1CCCCC1)c1ccc(Cl)cc1N1CCCC1=O	-9	2	32	48	/	/
CC(C)c1nnc(NC(=O)COc2ccc3c(c2)OCO3)s1	1	-3	-2	-15	/	/
O=S(=O)(/C(=C/c1ccc(C(F)(F)F)cc1)c1nc2ccccc2[nH]1)c1ccccc1	65*	70*	/	/	104*	103*
CC(=O)Nc1cccc(C(=O)/C=C/c2ccc(C)cc2)c1	7	49*	-2	-6	87*	82*
O=C1Nc2ccc(Br)cc2/C1=C/C(=O)c1ccc2c(c1)OCO2	13	72*	0	-3	93*	90*
Cc1cccc(S(=O)(=O)N(C)C[C@H]2OCc3ccccc3-c3ccccc3C(=O)N([C@@H](C)CO)C[C@H]2C)c1	11	/	/	/	/	/
CCCC(=O)Nc1ccc2c(c1)C(=O)N(C)[C@@H]1CC[C@H](CC(=O)NCc3ccccc3Cl)O[C@H]1CO2	-8	/	/	/	/	/
N#Cc1ccc(-c2ccc3c(c2)[C@@H]2[C@@H](CCN2C(=O)C2CCCC2)[C@H](CO)N3)cc1	15	/	/	/	/	/
C#CCOCCOCCOCCNc1nc(N2CCN(C(=O)CCCCCCCCCCNC(=O)[C@H](CCCCN)n3cc(C)nn3)CC2)nc(N2CCN(C(=O)CCCCCCCCCCNC(=O)[C@@H]([C@H](C)O)n3cc(C)nn3)CC2)n1	/	44*	-2	-10	8	-4
C[C@@H]1CN([C@@H](C)CO)C(=O)c2cc(NS(=O)(=O)c3ccccc3)ccc2O[C@@H](C)CCCCO[C@@H]1CN(C)S(=O)(=O)c1cn(C)cn1	-3	/	/	/	/	/
CCc1c(C)sc(NC(=O)c2cccs2)c1C#N	2	24*	-5	-3	-7	-10

Screening data as filed in PubChem.
